The list is not random: actives were taken first. Their share in the collection is about 2.4%.
miR-122 sensor: miR-122 inhibition in Huh7 cells; Huh7 miR-122 Renilla luciferase sensor, 48 h; neutral wells = 0, positive control = 100; activation (reporter increase), % at 12.5 µM; 340,000 tested, 0.3% active; AID 602342;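 active = mean replicate activation score at least 90 and every replicate individually at or above 90; inconclusive = only one of the two criteria met; inactive = neither criterion met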;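 note: higher luciferase means less miR-122 activity so hits act as miR-122 inhibitors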
GSIS activator: primary screen for activators of insulin secretion dependent on glucose, INS-1E cells, GLuc reporter luminescence. activation, % at 16.6 µM. 370,000 tested, 0.61% active. AID 743287. INS-1E GLuc reporter insulin secretion, 2-3 h;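 active = lowest replicate activation of at least 40%, so every replicate reaches that level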
Cneo AK release: causes C. neoformans cell lysis. lysis activity, % at 15 µM. AID 651654. adenylate kinase release luminescence, 4 h; normalised: neutral wells 0, clomiphene wells 100. 360,000 tested, 0.2% active;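 active = mean lysis activity across replicates of at least 80%, whatever share of replicates individually reach that level; inactive = mean lysis activity below 80%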
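read-out = cell lysis signal | test system = log-phase Cryptococcus neoformans yeast cells | input = cells at 5 × 10^6 per mL | medium = fresh YPD growth medium | signal = luminescent adenylate kinase detection reagent | timing = 4 h at 37 °C static, read 1 h later | dosing = single dose | controls = Clomiphene as positive lysis control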
dFosB act: activators of mouse delta FosB homodimer; 340,000 tested, 0.99% active; activation, % at 25 µM; purified delta FosB, TAMRA-CDK5 oligo fluorescence polarization; percent of positive-control signal above neutral wells;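 active = mean activation above about 17%, with every replicate also reaching it, limit read from the data, passing the limit was not always enough; inconclusive = only one of the two conditions met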
Target sequence (P13346 whole entry, looked up): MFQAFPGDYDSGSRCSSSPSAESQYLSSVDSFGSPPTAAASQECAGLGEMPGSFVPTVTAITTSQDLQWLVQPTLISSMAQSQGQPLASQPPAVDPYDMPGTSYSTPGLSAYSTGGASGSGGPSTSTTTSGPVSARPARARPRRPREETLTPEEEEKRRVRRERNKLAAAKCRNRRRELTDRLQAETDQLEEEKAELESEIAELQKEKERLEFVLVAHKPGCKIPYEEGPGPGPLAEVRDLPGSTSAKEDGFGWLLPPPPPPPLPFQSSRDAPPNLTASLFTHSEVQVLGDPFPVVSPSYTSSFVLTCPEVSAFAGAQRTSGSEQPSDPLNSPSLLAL
Rtt109 HAT inh: C. albicans Rtt109 histone acetyltransferase inhibition; Q5AAJ8; 330,000 tested, 0.16% active; purified Rtt109/Vps75, ThioGlo CoA-SH fluorescence, 4 h; inhibition, % at 34.9 µM;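 active = inhibition of at least 50% in every replicate; inconclusive = best replicate reaches 50% inhibition but some replicates fall short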
Env fusion inh: inhibitors of HIV Env-mediated cell fusion; inhibition, % at 12.3 µM; 360,000 tested, 1.1% active; HeLa-JRFL Env/CEM21 cell fusion, luciferase;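 active = mean replicate inhibition score of at least 50 and every replicate individually at or above 50; inconclusive = only one of the two criteria met; inactive = mean below 50 and not all replicates reaching 50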
Hits are given with their value; – = inactive; ? = inconclusive; · = no result given; [ ] = remark or other dose.

SMILES | miR-122 sensor | GSIS activator | Cneo AK release | dFosB act | Rtt109 HAT inh | Env fusion inh
CO[C@H]1CN(C)C(=O)c2ccc(NC(=O)c3ccc(F)cc3)cc2OC[C@H](C)N(C(=O)CN(C)C)C[C@@H]1C | – | – | · | · | · | ·
CCOC(=O)c1cnc(SCC(=O)Nc2cc(OC)ccc2OC)nc1N | – | · | – | – | – | 73.9
O=c1c2ccccc2nnn1CSc1nnc(COc2ccc(Cl)cc2)n1Cc1ccco1 | – | · | – | – | – | 70
COc1ccccc1N1CCN(Cc2ccc(OC)c(OC)c2OC)CC1 | – | · | – | – | – | –
COc1ccc(OC)c(/C=C/C(=O)OCC(=O)N2C(C)CCCC2C)c1 (stereo not given) | – | – | – | – | – | 91.5
CC=Cc1ccc2n(c1=O)C[C@H]1[C@H](CO)[C@@H](C(=O)NCCc3ccccc3)N(CCC)[C@@H]21 (mixture of isomers) | – | – | – | · | · | ·
CC(C)NCC(=O)Nc1c2c(nc3ccccc13)CCC2 | – | · | – | – | – | –
O=C1C=CC(=O)N1CCCCCCN1C(=O)C=CC1=O | · | 202.1 | · | · | · | –
Cc1ccc(-c2nc3c(c(SCC(=O)N4CCCC4)n2)COC(C)(C)C3)cc1 | – | 44 | – | · | · | –
O=C(N[C@@H]1CC[C@H](CCNS(=O)(=O)Cc2ccccc2)O[C@H]1CO)c1cnccn1 | – | – | – | · | · | –
CCCCCCCCN1C(=O)[C@H](CC(=O)NCc2ccc(OC)c(OC)c2)C[C@@]2(C(=O)OCC)CCCC=C12 | · | – | · | · | · | 69.7
COc1ccc2c3c(n(C)c2c1)[C@@H](CO)N(C(C)=O)CC31CCN(Cc2cncnc2)CC1 | · | – | · | · | · | ·
CCN(Cc1ccccc1)S(=O)(=O)c1ccc(C(=O)N(CCCN(C)C)c2nc3ccc(F)cc3s2)cc1 | – | – | – | – | – | –
CC(=O)Nc1cccc(-c2cn3ccccc3n2)c1 | · | – | · | – | · | –
COc1cccc(S(=O)(=O)N(C)C[C@@H]2Oc3ncc(-c4cccc(C(F)(F)F)c4)cc3C(=O)N([C@H](C)CO)C[C@@H]2C)c1 | – | – | – | · | · | ·
O=S(=O)(c1ccccc1)N1CC2(C1)[C@@H](c1ccccc1)[C@H](CO)N2CC1CC1 | · | – | · | · | · | ·
CSc1ccc(/C=C(/NC(=O)c2ccccc2)C(=O)NCCCn2ccnc2)cc1 | 113 | – | – | – | – | –
Cc1ccc(S(=O)(=O)N2C[C@H]3[C@H]4C(=O)N(C5CCCCC5)C(=O)[C@H]4CC(=O)[C@H]3[C@@H]2c2ccccc2F)cc1 | – | – | – | · | · | 64.5
CN1C(C(=O)NCc2cccs2)=CC(c2ccc(F)cc2)=NS1(=O)=O | – | – | – | – | – | 71
COC(=O)C[C@@H]1CC[C@@H]2[C@H](COC[C@@H](O)CN2C(=O)Nc2ccccc2OC)O1 | – | – | – | · | · | –
CN(C)C(=O)c1cccc(-c2ccc(C3[C@@H]4CN(S(=O)(=O)c5ccccc5)C[C@H]3N4)cc2)c1 (stereo not given in full) | · | – | · | · | · | ·
COc1ccc([N+](=O)[O-])c(S(=O)(=O)c2ccccc2)n1 | – | · | – | · | · | –
Cc1ccccc1S(=O)(=O)NC(=O)C1(C)CCN1C(=O)C1(c2ccc(Cl)cc2)CCC1 (stereo not given) | – | – | – | · | · | –
CCn1c(COc2ccccc2)nnc1SCC(=O)Nc1cc(C)ccc1OC | – | – | – | – | – | ·
O=[N+]([O-])c1ccc2cccnc2c1 | – | – | – | · | · | –
SMILES | miR-122 sensor | GSIS activator | Cneo AK release | dFosB act | Rtt109 HAT inh | Env fusion inh
c1ccc(-c2nnc3n2-c2ccccc2SC3)cc1 | · | 58.0 | · | – | – | –
O=C(C[C@@H]1C[C@H]2c3cc(NC(=O)c4cccnc4)ccc3O[C@H]2[C@@H](CO)O1)NCCc1ccccc1 | – | – | – | · | · | –
COc1cccc(NS(=O)(=O)c2c(C)cc(C)cc2C)c1 | 399 | · | – | – | – | ?
CC(=O)Nc1ccc(NC(=O)C(C)OC(=O)/C(C#N)=C/c2ccc(N(C)C)cc2)cc1 (stereo not given) | · | – | – | 36.3 | – | –
CC(C)OC(=O)N(C)C[C@H]1OCc2cn(nn2)CCCC(=O)N([C@@H](C)CO)C[C@@H]1C | – | – | – | · | · | –
C[C@@H]1CN([C@H](C)CO)C(=O)c2cc(-c3ccc(C#N)cc3)cnc2O[C@H]1CN(C)C(=O)Nc1ccc(C(F)(F)F)cc1 | – | – | · | · | · | ·
COc1ccccc1CNC(=O)C[C@H]1C[C@@H]2c3cc(NC(=O)c4cccnc4)ccc3O[C@@H]2[C@@H](CO)O1 | – | – | – | · | · | 90[16.7 µM]
